Calb biofilm kill: clotrimazole potentiators killing C. albicans biofilm, primary screen, 4-compound mixtures. inhibition, % at 7.6 µM. C. albicans biofilm persisters + clotrimazole, fluorescence viability; primary screen in compound mixtures of four per well. hit rate 0.02% among 120,000;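 active = inhibition above 30.3% in the primary screen of four-compound pools, then above 30% when the compound was retested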;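 also: compounds exposed to preformed 24 h biofilms for 48 h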
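Incubation: 24 h biofilm formation, then 48 h compound exposure, 37 °C | Material: C. albicans biofilms | Buffer or medium: RPMI/MOPS medium, pH 7.0 | Measured by: 2-h Alamar Blue fluorescence, 535/590 nm excitation/emission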
ROMK mod: ROMK potassium channel modulators, primary screen, cell-based, thallium flux, MLSMR library; Tet-inducible ROMK, thallium flux fluorescence; actives lie on both sides; B-score at 10 µM; hit rate 2% among 130,000;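 active = signal ratio slope over the read window, or its plate-corrected B-score, at least 3 SD from the plate mean, either direction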;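 also: B-score of the F/F0 ratio slope over 7 to 12 s after thallium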
Target sequence (P48048 whole entry, looked up): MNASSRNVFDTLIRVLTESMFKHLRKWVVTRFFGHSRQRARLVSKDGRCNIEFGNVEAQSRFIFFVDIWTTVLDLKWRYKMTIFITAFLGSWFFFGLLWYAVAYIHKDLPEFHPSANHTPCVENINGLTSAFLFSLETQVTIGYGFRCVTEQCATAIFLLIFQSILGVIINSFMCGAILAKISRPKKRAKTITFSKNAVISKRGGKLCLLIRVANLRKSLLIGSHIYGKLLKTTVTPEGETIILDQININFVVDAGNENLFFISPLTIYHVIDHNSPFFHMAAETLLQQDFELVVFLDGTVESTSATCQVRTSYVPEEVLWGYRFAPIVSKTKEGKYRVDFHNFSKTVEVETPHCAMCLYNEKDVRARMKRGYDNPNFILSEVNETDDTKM
Each line names hits and unclear results; the compound was inactive in the other large screens. The full list was thinned out, with hits kept by preference.

Cc1ccccc1N(CC(=O)N/N=C/c1cc(C)n(-c2ccccc2C)c1C)S(C)(=O)=O	ROMK mod 8.47 (no result: Calb biofilm kill)
COc1ccc(CCN2C(=O)CSC2=Nc2ccc(C(C)C)cc2)cc1OC	none
N[C@@H](C(=O)N[C@@H]1C(=O)N2C(C(=O)O)=C(Cl)CS[C@H]12)c1ccccc1	none (no result: ROMK mod)
CCCN1CCN(C(c2cc3cc(OCC)ccc3[nH]c2=O)c2nnnn2C2CCCCC2)CC1 (configuration not stated)	none (no result: Calb biofilm kill)
CCc1[nH]nc2c1C(c1ccc(C)o1)C(C#N)=C(N)O2 (configuration not stated)	none
Cc1cccc(C(=O)NC(=S)NNC(=O)COc2c(C)cccc2C)c1	ROMK mod 2.7
Cc1cccc(-n2c(O)c(/C=N/NC(=O)c3ccccc3Cl)c3ccccc3c2=O)n1	none (no result: ROMK mod)
Cc1cc(Br)c(OCc2ccc(C(=O)N/N=C3\CC4CC=CC34)cc2)c(Br)c1 (configuration not stated)	none
CCOC(=O)c1ccc(Nc2sc(C(=O)c3cccc([N+](=O)[O-])c3)c(N)c2C#N)cc1	none (no result: ROMK mod)
Cc1nc2sc(C(=O)Nc3ccccc3Cc3ccccc3)c(C)c2c(=O)[nH]1	none (no result: ROMK mod)
NC(=O)c1ccccc1NC(=O)c1ccccc1Cl	none (no result: ROMK mod)
CC(C)N(C(=O)CSc1nnc(-c2ccc3c(c2)OCO3)n1C)C(C)C	none (no result: ROMK mod)
Cc1cccc(-n2c(C)nc3c(cnn3-c3ccc(F)cc3)c2=O)c1	none (no result: Calb biofilm kill)
Cc1ccc(-n2cnc3cc(NCc4cccs4)ccc32)cc1	none (no result: Calb biofilm kill)
CC(C)c1nc(SCC(=O)N2CC(=O)Nc3ccccc32)c2ccccc2n1	none
O=c1c(Cc2ccc(Cl)cc2)c(O)ccn1Cc1cccs1	none
Cc1cc(C)c2nc(SCC(=O)NCCC3=CCCCC3)cc(C)c2c1	none
COc1ccc2oc(C(=O)OCc3c(C)noc3C)c(C)c2c1	none
CCc1ccc2[nH]c(=O)c(C(c3nnnn3CC3CCCO3)N3CCN4CCCC4C3)cc2c1 (configuration not stated)	ROMK mod -2.35 (no result: Calb biofilm kill)
CC(CC(=O)Nc1ncc([N+](=O)[O-])s1)c1ccccc1 (configuration not stated)	ROMK mod -4.4
O=C(Cn1cc(C(F)(F)F)ccc1=O)N/N=C/c1cccc(Cl)c1	none
COc1cc(/C=C2\SC(=O)N(CCN)C2=O)ccc1OS(=O)(=O)c1cc(C)ccc1C	none
COC1=C/C(=C/c2c(N)n3cc(C)sc3nc2=O)C=CC1=O	none
CCn1c(SCC(=O)N2CCCc3ccccc32)nc2cccnc21	ROMK mod 3.09 (no result: Calb biofilm kill)
O=C1CCC(=O)N1c1nc2n(n1)C(c1ccccc1)C=C(c1ccc(Br)cc1)N2 (configuration not stated)	ROMK mod -3.96 (no result: Calb biofilm kill)
O=C(c1ccc(CSc2nc3ccncc3[nH]2)cc1)N1CCCCC1	none
COc1ccc(CC(=O)N2CCC(Nc3nc4ccccc4n3Cc3ccc(F)cc3)CC2)cc1	ROMK mod -3.98
Cc1ccc(C(C(=O)Nc2ccc3c(c2)OCO3)N(C)C(=O)/C=C\c2ccc3c(c2)OCO3)cc1 (configuration not stated)	none
Nc1nc2ccccc2n1/N=C/c1cccnc1	ROMK mod 2.19
CCC(C)n1c(=S)[nH]c2c(sc3ccc([N+](=O)[O-])cc32)c1=O (configuration not stated)	ROMK mod 5.3
OCC(O)CNC(=S)NC1CCCCC1 (configuration not stated)	none
Cc1ccc(C(=O)NC(=S)NNC(=O)COc2ccccc2C)cc1	ROMK mod 3
COc1ccc(S(=O)(=O)N2CCCCCC2)cc1C(=O)OCc1c(C)noc1C	ROMK mod -6.69 (no result: Calb biofilm kill)
O=C1NC(=S)S/C1=C/c1ccc(N2CCOCC2)o1	ROMK mod -3.3
CCOC(=O)Cn1cc(C#N)c2ccccc21	none
Cc1ccc(OCCCN2CCCC2)c(C)c1	none (no result: Calb biofilm kill)
CON/C=N/C(=S)Nc1ncc(C(F)(F)F)cc1Cl	ROMK mod 5.4
COc1ccc(Cn2nnnc2C(c2ccc3ncccc3c2)N2CCN(C3CCCCC3)CC2)cc1 (configuration not stated)	none
CCc1[nH]nc2c1C(c1ccc(Br)s1)C(C#N)=C(N)O2 (configuration not stated)	ROMK mod -4.17 (no result: Calb biofilm kill)
CCN(Cc1ccccc1)C(=O)C1CCN(C/C(C)=C/c2ccccc2)CC1	none
O=C(Oc1c(Cl)cc(Cl)c2cccnc12)c1ccco1	none (no result: Calb biofilm kill)
Cc1ccc(N(C(=O)c2cc3ccccc3oc2=O)C2C=CS(=O)(=O)C2)cc1 (configuration not stated)	none (no result: ROMK mod)
COc1ccccc1C1C=C(c2ccc(Cl)cc2)Nc2nc(N3C(=O)CCC3=O)nn21 (configuration not stated)	ROMK mod -5.99 (no result: Calb biofilm kill)
Cc1ccc(C(c2nnnn2Cc2cccs2)N2CCN(Cc3ccc4c(c3)OCO4)CC2)cc1 (configuration not stated)	ROMK mod -2.1 (no result: Calb biofilm kill)
C#CCOCCOCCOCCNc1nc(N2CCN(C(=O)C(Cc3cc4ccccc4[nH]3)n3cc(C(N)Cc4ccc(O)cc4)nn3)CC2)nc(N2CCN(C(=O)C(Cc3cc4ccccc4[nH]3)n3cc(C(N)Cc4ccc(O)cc4)nn3)CC2)n1 (configuration not stated)	none (no result: ROMK mod)
CC(=O)Nc1ccc(/C=C2\Sc3ccccc3C2=O)cc1	none
O=S(=O)(CCN1C=CC(C(F)(F)F)=NCC1)c1ccc(Cl)cc1Cl	none (no result: ROMK mod)
COc1c(C)cc(S(=O)(=O)NC2CC(C)(C)NC(C)(C)C2)c(C)c1C	none (no result: ROMK mod)
NC(N)=NS(=O)(=O)c1ccc(NC(=S)NC(=O)c2ccc3c(c2)OCO3)cc1	none
NC(=O)Cn1cnc2nc3n(c2c1=O)CCC3	none
O=C(c1ccccc1)C1CCN(CC(=O)N2CCN(c3ccccc3)CC2)CC1	none
CCn1c(CNc2ccc(Cl)cc2)nnc1SCC(=O)OC1CCCCC1	ROMK mod -4.16
COC(=O)c1ccccc1NC(=O)C/C(C)=N/NC(=O)CC#N	none (no result: ROMK mod)
